In ChEMBL document CHEMBL4342503, “Diazabicyclooctane Functionalization for Inhibition of β-Lactamases from Enterobacteria” (2020):
The source made the active and inactive calls. The calls are words filed in the database; no cut-off is given here.

Key:
[1] = Inhibition of TEM1 (unknown origin) expressed in Escherichia coli BL21 DE3 assessed as K2/Ki ratio using nitrocefin as substrate by spectrophotometry
Summary of the method: (§1)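 His-tagged enzymes expressed in E. coli BL21(DE3) (IPTG 0.5 mM, 16°C, 18 h), purified by Ni-NTA and size exclusion in 25 mM Tris-HCl pH 7.5, 300 mM NaCl. Carbamoylation k2/Ki from progress curves, reporter nitrocefin 100 μM, 20°C, 100 mM MES pH 6.4; inhibitor up to 100 μM; ≥6 curves, ≥2 independent experiments.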

[2] = tested on: Escherichia coli; test: Antibacterial activity against Escherichia coli Top10 assessed as cefamandole MIC by CLSI protocol based method (reference value: 2 ug/ml); type: functional
Summary of the method: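 Broth microdilution in cation-adjusted Mueller-Hinton broth following CLSI. Strain carries a β-lactamase gene cloned in pTRC-99k (kanamycin marker); preculture in BHI with IPTG (500 μM) and kanamycin (50 μg/ml); IPTG (500 μM) also in plates to induce enzyme. β-Lactam MIC read with or without inhibitor at fixed 15 μM (4 μg/ml for avibactam; clavulanate 4 μg/ml). Median of five biological repeats from two independent experiments.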

[3] = tested on: Escherichia coli; test: Antibacterial activity against Escherichia coli Top10 harboring TEM1 assessed as cefamandole MIC by CLSI protocol based method (reference value: 2048 ug/ml); type: functional
[4] = Inhibition of KPC-2 (unknown origin) expressed in Escherichia coli BL21 DE3 assessed as K2/Ki ratio using nitrocefin as substrate by spectrophotometry; summary of the method: as §1
[5] = tested on: Escherichia coli; test: Antibacterial activity against Escherichia coli Top10 without harboring KPC-2 assessed as aztreonam MIC by CLSI protocol based method (reference value: 0.5 ug/ml); type: functional
[6] = tested on: Escherichia coli; test: Antibacterial activity against Escherichia coli Top10 harboring KPC-2 assessed as aztreonam MIC by CLSI protocol based method (reference value: 2048 ug/ml); type: functional
[7] = tested on: Enterobacter cloacae; test: Inhibition of Enterobacter cloacae CTX-M-15 expressed in Escherichia coli BL21 DE3 assessed as K2/Ki ratio using nitrocefin as substrate by spectrophotometry; summary of the method: as §1
[8] = tested on: Escherichia coli; test: Antibacterial activity against Escherichia coli Top10 without harboring CTX-M-15 assessed as amoxicillin MIC by CLSI protocol based method (reference value: 8 ug/ml); type: functional
[9] = tested on: Escherichia coli; test: Antibacterial activity against Escherichia coli Top10 harboring CTX-M-15 assessed as amoxicillin MIC by CLSI protocol based method (reference value: 2048 ug/ml); type: functional
[10] = tested on: Enterobacter cloacae; test: Inhibition of Enterobacter cloacae AmpC expressed in Escherichia coli BL21 DE3 assessed as K2/Ki ratio using nitrocefin as substrate by spectrophotometry; summary of the method: as §1
[11] = tested on: Escherichia coli; test: Antibacterial activity against Escherichia coli Top10 without harboring AmpC assessed as cefotaxime MIC by CLSI protocol based method (reference value: 0.125 ug/ml); type: functional
[12] = tested on: Escherichia coli; test: Antibacterial activity against Escherichia coli Top10 harboring AmpC assessed as cefotaxime MIC by CLSI protocol based method (reference value: 256 ug/ml); type: functional
[13] = Inhibition of OXA-48 expressed in Escherichia coli BL21 DE3 assessed as K2/Ki ratio using CENTA as substrate by spectrophotometry
Summary of the method: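 OXA-48 expressed in E. coli BL21(DE3) (IPTG 0.5 mM, 16°C, 18 h), purified by Ni-NTA and size exclusion. Carbamoylation k2/Ki by spectrophotometric progress curves with CENTA 100 μM as reporter, 20°C, 100 mM MES pH 6.4; inhibitor up to 100 μM; ≥6 curves from ≥2 independent experiments.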

[14] = tested on: Escherichia coli; test: Antibacterial activity against Escherichia coli Top10 without harboring OXA-48 assessed as ertapenem MIC by CLSI protocol based method (reference value: < 0.03 ug/ml); type: functional
[15] = tested on: Escherichia coli; test: Antibacterial activity against Escherichia coli Top10 harboring OXA-48 assessed as ertapenem MIC by CLSI protocol based method (reference value: 8 ug/ml); type: functional

| SMILES | Ratio [1] | MIC [2] | MIC [3] | Ratio [4] | MIC [5] | MIC [6] | Ratio [7] | MIC [8] | MIC [9] | Ratio [10] | MIC [11] | MIC [12] | Ratio [13] | MIC [14] | MIC [15] |
| --- | --- | --- | --- | --- | --- | --- | --- | --- | --- | --- | --- | --- | --- | --- | --- |
| O=C1N2C[C@@H](CC[C@H]2Cn2cc(CN3CCOCC3)nn2)N1OS(=O)(=O)[O-].[Na+] | 1200 M⁻¹ s⁻¹ | 2 µg/mL | 8 µg/mL | 190 M⁻¹ s⁻¹ | 0.25 µg/mL | 32 µg/mL | 100 M⁻¹ s⁻¹ | 8 µg/mL | 64 µg/mL | 31 M⁻¹ s⁻¹ | 0.125 µg/mL | 128 µg/mL | inactive | < 0.03 µg/mL | 8 µg/mL |
| C[Si](C)(C)c1cn(C[C@@H]2CC[C@@H]3CN2C(=O)N3OS(=O)(=O)[O-])nn1.[Na+] | 370 M⁻¹ s⁻¹ | 2 µg/mL | 64 µg/mL | 97 M⁻¹ s⁻¹ | 0.5 µg/mL | 512 µg/mL | 400 M⁻¹ s⁻¹ | 8 µg/mL | 1020 µg/mL | 24 M⁻¹ s⁻¹ | 0.125 µg/mL | 64 µg/mL | inactive | < 0.03 µg/mL | 16 µg/mL |
| CN(C)Cc1cn(C[C@@H]2CC[C@@H]3CN2C(=O)N3OS(=O)(=O)[O-])nn1.[Na+] | 780 M⁻¹ s⁻¹ | 2 µg/mL | 32 µg/mL | 120 M⁻¹ s⁻¹ | 0.5 µg/mL | 64 µg/mL | 29 M⁻¹ s⁻¹ | 4 µg/mL | 256 µg/mL | 20 M⁻¹ s⁻¹ | 0.125 µg/mL | 64 µg/mL | inactive | < 0.03 µg/mL | 8 µg/mL |
| O=C1N2C[C@@H](CC[C@H]2Cn2nccn2)N1OS(=O)(=O)[O-].[Na+] | 2600 M⁻¹ s⁻¹ | 2 µg/mL | 16 µg/mL | 350 M⁻¹ s⁻¹ | 0.5 µg/mL | 512 µg/mL | 120 M⁻¹ s⁻¹ | 4 µg/mL | 512 µg/mL | 200 M⁻¹ s⁻¹ | 0.125 µg/mL | 32 µg/mL | 150 M⁻¹ s⁻¹ | < 0.03 µg/mL | 8 µg/mL |
| NCCC(=O)Nc1ccc(-c2cn(C[C@@H]3CC[C@@H]4CN3C(=O)N4OS(=O)(=O)O)nn2)cc1.O=C(O)C(F)(F)F | 940 M⁻¹ s⁻¹ | 2 µg/mL | 32 µg/mL | 180 M⁻¹ s⁻¹ | 0.25 µg/mL | 64 µg/mL | 150 M⁻¹ s⁻¹ | 4 µg/mL | 128 µg/mL | 28 M⁻¹ s⁻¹ | 0.25 µg/mL | 64 µg/mL | inactive | < 0.03 µg/mL | 4 µg/mL |
| CC(C)(C)OC(=O)NCc1cn(C[C@@H]2CC[C@@H]3CN2C(=O)N3OS(=O)(=O)[O-])nn1.[Na+] | 2800 M⁻¹ s⁻¹ | 2 µg/mL | 128 µg/mL | 540 M⁻¹ s⁻¹ | 0.25 µg/mL | 512 µg/mL | 130 M⁻¹ s⁻¹ | 8 µg/mL | 1020 µg/mL | 51 M⁻¹ s⁻¹ | 0.125 µg/mL | 128 µg/mL | 210 M⁻¹ s⁻¹ | < 0.03 µg/mL | 16 µg/mL |
| O=C(O)CCc1cn(C[C@@H]2CC[C@@H]3CN2C(=O)N3OS(=O)(=O)[O-])nn1.[Na+] | 720 M⁻¹ s⁻¹ | 2 µg/mL | 32 µg/mL | 70 M⁻¹ s⁻¹ | 0.25 µg/mL | 256 µg/mL | 110 M⁻¹ s⁻¹ | 2 µg/mL |  | 99 M⁻¹ s⁻¹ | 0.25 µg/mL | 64 µg/mL | inactive | < 0.03 µg/mL | 8 µg/mL |
| O=C([O-])[C@H]1/C(=C/CO)O[C@@H]2CC(=O)N21.[Na+] [CLAVULANIC ACID (SODIUM)] |  | 2 µg/mL | 2 µg/mL |  | 0.5 µg/mL | 512 µg/mL |  | 8 µg/mL | 2 µg/mL |  | 0.0625 µg/mL | 128 µg/mL |  | < 0.03 µg/mL | 8 µg/mL |
